Sampled rows, rich in hits. Any-hit rate of the full collection: about 3.7%.
Mdm2 ligase inh – MDM2-luciferase reporter signal enhancers, primary screen, MDM2 E3 ligase inhibitor project, cell-based, luminescence, 1536-well; cell-based MDM2 ubiquitination luciferase reporter, 2 h; 0 = plate control, 100 = twice control, blank-subtracted; signal enhancement, % at 5 µM; hit rate 0.11% among 210,000;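 active = signal enhancement of 30% or more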;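 note: luminescence tracks abundance of the self-degrading MDM2-luciferase fusion protein; higher signal means inhibition of MDM2 E3 ligase activity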
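Assay system: mammalian cells stably expressing self-ubiquitinating, self-degrading MDM2 E3–luciferase fusion. Quantity: 2000 cells in each well. Medium: DMEM culture medium. Compound dosing: single-point 5 µM. Timing: cell settling 4 h, compound treatment 2 h, both 37 °C. Technique: luciferase luminescence. Read-out basis: percent signal gain over controls, blank-subtracted. Benchmarks: plate controls and plate blanks.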
Beta2AR agonist – beta2AR agonists driving receptor internalization, primary screen, cell-based, FAP fluorogen, flow cytometry. hit rate 0.43% among 340,000. response, % (test concentration not listed). Am2.2-beta2AR cells. AID 504454, 2011;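 active = response above a set limit, near 3 SD of response in nonfluorescent compounds, cut at about 42% in these data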
Dynein cargo inh – inhibitors of GR-EGFP nuclear translocation, primary screen, dynein cargo transport inhibitor project, imaging, high-content, 3617.4 mouse cells; test concentration mostly 20 µM; stimulated with dexamethasone, 1 µM; stronger effect = lower value; z-score, hits read low; hit rate 0.47% among 220,000;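 active = plate z-score of nuclear minus cytoplasmic receptor signal below a set negative limit, without overly bright fluorescence or cell loss, cut at about -3.5 in these data, passing the limit was not always enough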;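 note: z-score of nuclear minus cytoplasmic ring GR-EGFP intensity difference per well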
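Buffer or medium: tet-free, stripped-serum medium; Also added: dexamethasone, 1.0 µM final; Technique: high-content fluorescence imaging after fixation; Times: 48 h induction, 1 h compound, 30 min dex at 37 °C; Read-out: per-cell GR-EGFP intensity, nucleus versus surrounding cytoplasmic ring, well-averaged.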
UPR XBP1 act – activators of adaptive XBP1 UPR arm, primary screen, cell-based, CHO-XBP1 luciferase reporter, luminescence, uHTS; IRE1-XBP1 UPR activation; percent of tunicamycin response, DMSO as zero; activation, % at 20 µM; hit rate 0.33% among 330,000; AID 463104, 2010;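 active = versus positive control, 20 µM dose yields 30% or more activation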;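 note: 100% = tunicamycin at 10 µg/mL and 0% = DMSO only wells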
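Signal: luciferase luminescence; Assay system: CHO-XBP1 luciferase reporter cells; Amount: one thousand reporter cells per well; Dosing: 20 µM single concentration, DMSO 1%; Benchmarks: high control tunicamycin 10 µg/mL final, low control DMSO vehicle only; Schedule: 6 h compound exposure at 37 °C, 5% CO2; Evaluation: percent activation relative to tunicamycin reference.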
Mdm2-MdmX inh – inhibitors of human Mdm2-MdmX association, primary screen, cell-based, luminescence, split luciferase, SaOS-2, uHTS; Protein Mdm4 (Homo sapiens) + E3 ubiquitin-protein ligase Mdm2 (Homo sapiens), …; SaOS-2 split-luciferase Mdm2/MdmX complementation; inhibition, % at 8 µM; hit rate 3% among 330,000;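 active = inhibition of at least 50% at 8 µM in the primary screen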
Target sequence (O15151 whole entry, looked up): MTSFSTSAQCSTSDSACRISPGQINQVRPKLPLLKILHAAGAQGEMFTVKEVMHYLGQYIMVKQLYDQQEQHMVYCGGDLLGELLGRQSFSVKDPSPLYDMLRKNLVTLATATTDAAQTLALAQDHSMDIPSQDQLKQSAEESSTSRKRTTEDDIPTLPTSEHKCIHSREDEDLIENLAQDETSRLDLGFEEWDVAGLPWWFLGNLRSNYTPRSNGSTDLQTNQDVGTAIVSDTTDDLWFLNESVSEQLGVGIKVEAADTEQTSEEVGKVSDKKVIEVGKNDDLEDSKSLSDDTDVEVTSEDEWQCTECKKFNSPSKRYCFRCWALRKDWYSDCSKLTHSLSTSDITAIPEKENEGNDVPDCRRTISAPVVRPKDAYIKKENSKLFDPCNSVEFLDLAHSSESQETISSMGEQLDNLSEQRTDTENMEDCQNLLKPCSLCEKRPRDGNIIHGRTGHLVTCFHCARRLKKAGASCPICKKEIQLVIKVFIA
Target sequence (Q00987 whole entry, looked up): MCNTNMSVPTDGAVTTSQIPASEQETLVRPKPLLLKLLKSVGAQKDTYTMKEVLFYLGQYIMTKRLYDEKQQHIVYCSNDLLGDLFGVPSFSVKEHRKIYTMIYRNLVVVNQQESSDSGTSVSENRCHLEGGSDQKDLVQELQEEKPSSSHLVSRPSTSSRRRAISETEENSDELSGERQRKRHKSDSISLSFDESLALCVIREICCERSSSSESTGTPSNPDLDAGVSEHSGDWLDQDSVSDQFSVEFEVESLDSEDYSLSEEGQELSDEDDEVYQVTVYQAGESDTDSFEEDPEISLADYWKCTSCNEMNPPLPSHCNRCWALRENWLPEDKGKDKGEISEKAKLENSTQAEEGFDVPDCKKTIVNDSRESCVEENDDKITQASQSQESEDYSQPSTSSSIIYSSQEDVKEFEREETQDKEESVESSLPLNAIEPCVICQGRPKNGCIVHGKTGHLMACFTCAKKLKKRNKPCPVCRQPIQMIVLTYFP
CHOP UPR activ – activators of apoptotic CHOP UPR arm, primary screen, cell-based, CHO-CHOP luciferase reporter, luminescence, uHTS; hit rate 0.34% among 330,000; activation, % at 10 µM; UPR activation; percent of tunicamycin response over DMSO baseline;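 active = at 10 µM dose, activation of 40% or more, normalized to positive control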;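 note: 100% = tunicamycin at 10 µg/mL and 0% = DMSO alone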
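assay system = CHO CHOP reporter cells | amount = 500 CHO-CHOP cells per well | buffer or medium = F12 with 10% FBS | incubation = 16-18 h cell attachment, then 6 h compound exposure, 37 °C | detection = luminescence read with Steady-Glo | read-out = percent activation relative to tunicamycin control | controls = tunicamycin high control, DMSO low control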
Mdm2-MdmX conf – Mdm2-MdmX complex disruptors, retested hits, confirmation, luminescence, single concentration; Mdm2-MdmX binding, luminescent assay; inhibition, % at 8 µM; shares compounds with Mdm2-MdmX inh; hit rate 55% among 10,000; in the data active = inhibition above about 40%
Full FLuc ctr – full-length luciferase signal inhibition, confirmation, counter-screen for Mdm2/MdmX interaction inhibitor project, cell-based, single concentration, SaOS-2 | AID 504607, 2011 | inhibition, % at 8 µM | SaOS-2 full-length luciferase counterscreen, luminescence | shares compounds with Mdm2-MdmX inh | hit rate 77% among 6,200;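 active = mean inhibition at 8 µM reaching about 37%, which flags the compound as non-specific, limit read from the data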;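 note: p53-null SaOS-2 cells with luciferase driven by a doxycycline-inducible promoter; compound on cells about two nights before reading with doxycycline added after day one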
The depositor's hits bear a star; . = no result given.

SMILES | Mdm2 ligase inh | Beta2AR agonist | Dynein cargo inh | UPR XBP1 act | Mdm2-MdmX inh | CHOP UPR activ | Mdm2-MdmX conf | Full FLuc ctr
CCOC(=O)c1cnc2cc(F)c(F)cc2c1N1CCOCC1 | . | 1.9 | . | -5.4 | -1.1 | 0.1 | . | .
CCN(CC(=O)NCc1ccc(Cl)cc1)C(=O)COc1ccc(Cl)cc1Br | . | -0.5 | . | 2.3 | 17.4 | -1.8 | . | .
CC(C)(CNCc1ccccc1)NS(=O)(=O)c1ccc(Cl)cc1 | . | -11.8 | . | -1.1 | 4.4 | -0.9 | . | .
CCN1CCN(c2ccc(S(=O)(=O)N3CCOCC3)cc2NC(=O)/C=C/c2ccc(C)cc2)CC1 | . | 14.1 | . | 0.1 | 25.7 | 1.7 | . | .
COc1ccc(OC)c2[nH]c(C(=O)N/N=C/c3ccccc3O)cc12 | . | 11.8 | . | -1.1 | 81.6* | 1.9 | 71.4* | 32.5
Cc1noc(C)c1CS(=O)(=O)c1ccc([N+](=O)[O-])cc1 | -20.2 | -0.2 | -0.744 | -3.1 | 4.7 | -0.7 | . | .
CCCCc1nc2cc(C(=O)N(C)C3CCOCC3)ccc2o1 | . | -1.9 | . | 0.8 | -31.7 | 3.3 | . | .
COc1ccc(C2c3c(ncn(CCN4CCOCC4)c3=N)Oc3ccc4ccccc4c32)cc1 (centres undefined) | -13.3 | 15.2 | 2.4 | 4.4 | 70.6* | -1.8 | 55.1* | 64.6*
O=C(Cn1ncc(Cl)c(Cl)c1=O)NC(=O)NC1CCCCC1 | . | 6.5 | . | -9.4 | 100.2* | -1.4 | 96.7* | 50.0*
N#C/C(=N\Nc1cccc(Cl)c1)C(=O)c1ccccc1 | -13.9 | 20.4 | 0.674 | 2.5 | 71.1* | 0.8 | 19.6 | .
COc1ccc(NC(=O)c2ccc3c(c2)C(=O)N(CC2CCCO2)C3=O)cc1O (centres undefined) | . | -0.3 | . | -2.3 | -4.3 | 1.8 | . | .
COc1ccc(Nc2c3c(nc4c(-c5ccccc5)c(C)nn24)CCC3)cc1 | -5.8 | -2.5 | 0.0194 | -0.7 | 51.9* | 1.1 | 22.1 | .
CC(=O)N(Cc1ccc(F)cc1)C1=C(NCCc2ccccc2)C(=O)c2ccccc2C1=O | -8.5 | -4.1 | 1.21 | 1.1 | 80.2* | 2.4 | 84.5* | 52.2*
O=[N+]([O-])c1cnccc1Nc1cccc(F)c1 | . | 5.7 | -0.74 | 1.7 | -4.2 | 0.3 | . | .
COc1cc2nc(SCc3c(C)noc3C)n(CCC3=CCCCC3)c(=O)c2cc1OC | -8.2 | 5.5 | -0.725 | 0.9 | 87.0* | 2.4 | 52.4* | 49.6*
O=C(Nc1cc(Cl)ccc1O)c1snnc1-c1ccccc1 | -9.7 | 17.1 | -0.481 | 1.0 | 92.8* | -0.1 | 58.0* | 23.0
CC(C)(C)OC(=O)[C@H](Cc1ccccc1)NC(=O)c1[nH]cnc1C(=O)Nc1ccc(Cl)cc1 | -2.1 | 6.9 | -0.0898 | 7.4 | 50.9* | 0.0 | 27.0 | .
CCn1c(=O)c(CCC(=O)N2CCOCC2)c(C)c2c(C)nn(-c3ccccc3)c21 | . | 2.3 | . | -0.9 | 62.0* | 1.6 | 33.0 | .
Cc1cccc2c(SCC(N)=O)nc(-c3ccccc3)nc12 | . | 0.5 | . | -3.8 | 24.9 | 0.6 | . | .
N=c1c(C(=O)NCC2CCCO2)cc2c(=O)n3ccccc3nc2n1Cc1ccccc1Cl (centres undefined) | . | 0.8 | . | 0.3 | 64.1* | -0.4 | 25.9 | .

From PubChem
